TAAR1 antagonist – antagonists of human TAAR1; Q96RJ0; CHO RD-HGA16 TAAR1, Fluo-8 calcium fluorescence, antagonist; inhibition, % at 3 µM; hit rate 1.5% among 360,000; AID 624466;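 active = inhibition above a per-plate cutoff, the mean inhibition of test compounds on that plate plus 3 SD, cut at about 49% in these data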
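System: CHO RD-HGA16 cells bearing hTAAR1. Reagent: EC80 β-phenethylamine stimulus. Schedule: seeding 17-24 h prior, 75-min 37 °C, 30-min RT dye loading. Signal: Fluo-8 intracellular calcium dye fluorescence, real-time kinetic reads. Read-out: % inhibition from peak post-agonist over basal fluorescence ratio. Benchmarks: vehicle wells and EC80 agonist wells. Replicates: n of 1.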
OXTR potentiator – human OXTR potentiation; P30559; CHO-OTR cells, Fluo-8 calcium fluorescence, potentiator mode; 0% = oxytocin EC15, 100% = EC100; activation, % at 3 µM; hit rate 0.061% among 320,000; AID 2445;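 active = activation above that plate's cutoff, the mean activation of tested compounds plus 3 SD, cut at about 6.6% in these data, passing the limit was not always enough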
Target sequence (P30559 whole entry, looked up): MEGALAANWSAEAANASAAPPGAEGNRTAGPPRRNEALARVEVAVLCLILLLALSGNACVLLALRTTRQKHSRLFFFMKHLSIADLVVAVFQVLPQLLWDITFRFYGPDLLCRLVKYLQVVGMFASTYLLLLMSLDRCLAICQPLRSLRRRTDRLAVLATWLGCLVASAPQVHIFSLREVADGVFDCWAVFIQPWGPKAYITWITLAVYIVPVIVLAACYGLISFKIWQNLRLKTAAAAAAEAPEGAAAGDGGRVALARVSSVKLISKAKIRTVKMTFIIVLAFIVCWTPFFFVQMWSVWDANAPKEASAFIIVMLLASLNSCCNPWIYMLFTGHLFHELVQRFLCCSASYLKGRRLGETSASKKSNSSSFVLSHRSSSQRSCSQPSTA
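Assay system: CHO cell line stably expressing human OTR | Also added: Oxytocin at about EC15, sub-maximal agonist stimulus | Times: Compound 6 min at room temperature before oxytocin, 100 s read | Measured by: Fluo-8 intracellular calcium fluorescence, ex 470-495, em 515-575 nm | Controls: EC15 oxytocin alone as 0%, 75 nM oxytocin as 100%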
V1R ag counter – V1a receptor agonism, counter-screen for OXTR agonists. P37288. CHO-V1R cells, Fluo-8 calcium fluorescence, agonist mode; 0% DMSO, 100% 3 nM vasopressin. activation, % at 3 µM. hit rate 0.25% among 320,000. AID 2797;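 active = activation above the mean activation of all tested compounds plus 3 SD, per screening run, cut at about 20% in these data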;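 also: signal is peak over basal fluorescence ratio across a 100 second FLIPR read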
TAAR1 agonist – human TAAR1 agonism | Q96RJ0 | CHO RD-HGA16 TAAR1, Fluo-8 calcium fluorescence; vehicle wells 0%, saturating PEA agonist 100% | activation, % at 3 µM | hit rate 0.99% among 360,000;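 active = activation above the mean activation of all test compounds in the run plus 3 SD, cut at about 38% in these data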
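System: CHO-derived RD-HGA16 cells with stable Gα16 and human TAAR1 / Times: 17-24 h plating, Fluo-8 75 min 37 °C, 30 min RT / Technique: calcium-sensitive Fluo-8 signal, excitation 470-495, emission 515-575 nm / Measure: % activation relative to PEA EC100 response / Benchmarks: DMSO and PEA EC100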
OXTR agonist – human OXTR agonism; P30559; CHO-OTR cells, Fluo-8 calcium fluorescence; normalized: DMSO 0%, oxytocin 100%; activation, % at 3 µM; hit rate 0.32% among 320,000;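 active = activation above the mean of all tested compounds plus 3 SD, cutoff set per screening run, cut at about 20% in these data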;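 also: peak over basal fluorescence ratio from a 100 s FLIPR kinetic read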
TAAR1 nonsel count – nonselective antagonism, TAAR1 counter-screen; counterscreen cell line, calcium fluorescence, antagonist mode; shares compounds with TAAR1 antagonist; inhibition, % at 3 µM; hit rate 77% among 2,400; AID 651780; in the data active = inhibition above about 22%;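 also: CHO-Ga16 host cells stimulated with ATP at an EC80 level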
TAAR1 antag conf – confirmation of human TAAR1 antagonists | shares compounds with TAAR1 antagonist | TAAR1-expressing cells, fluorescence antagonist read-out | inhibition, % at 3 µM | hit rate 40% among 2,400; in the data active = inhibition above about 49%;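 also: CHO-Ga16 host cells challenged with agonist PEA near its EC80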
Ga16 ag counter – nonselective Ga16 agonism, counter-screen | shares compounds with TAAR1 antagonist | Ga16-expressing cells, calcium fluorescence, agonist counterscreen | activation, % at 3 µM | hit rate 18% among 2,400 | AID 651953; in the data active = activation above about 12%
TAAR1 ag counter – counter-screen for human TAAR1 antagonists: TAAR1 agonists. AID 651955. shares compounds with TAAR1 antagonist. activation, % at 3 µM. hTAAR1 cell line, fluorescence activation, agonist mode. hit rate 2% among 2,400; in the data active = activation above about 37%;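 also: CHO cells stably expressing TAAR1 with calcium dye readout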
Numbers stand for hits; 0 = inactive; - = no result given. In the library only some 2.3% were active in any assay of this set; here they are far more common.

SMILES	TAAR1 antagonist	OXTR potentiator	V1R ag counter	TAAR1 agonist	OXTR agonist	TAAR1 nonsel count	TAAR1 antag conf	Ga16 ag counter	TAAR1 ag counter
C=CCN1C(=O)c2[nH]nc(-c3ccccc3)c2C1c1ccc(C)cc1 (stereo not drawn)	0	-	-	0	-	-	-	-	-
O=C(OCC(=O)N(CCc1ccccc1)Cc1ccccc1)c1ccccc1NCCO	62	0	0	0	0	29	0	0	0
C=CC[C@H](CC(=O)N(CCO)Cc1ccccc1)C(=O)N[C@H](COC(=O)[C@H](CC=C)CC(=O)OC(C)(C)C)Cc1ccccc1	58.5	0	0	0	0	24.0	0	0	0
C[C@]12C(=O)N(c3ccc(Cl)cc3)C(=O)N1[C@H]1c3ccccc3OC[C@@H]1[C@H]2c1ccccc1	-	0	0	-	0	-	-	-	-
CCN(CC)c1ccc(S(=O)(=O)N2CCOCC2)cc1NC(=O)COC(=O)/C=C/c1ccccc1	70	-	-	0	-	31	0	0	0
O=C(NCCN1C(=O)S/C(=C\c2ccc(Cl)cc2)C1=O)c1ccc(F)c(S(=O)(=O)N2CCOCC2)c1	0	0	0	0	0	-	-	-	-
Cc1cc(=O)oc2c3c(cc(OCC(=O)NCc4ccccc4)c12)OC(C)(C)CC3	68	0	0	0	0	24	0	0	0
O=C1NC[C@@H](c2ccccc2)OC(=O)[C@H](Cc2ccc(F)cc2)C/C=C\C[C@H]1CC(=O)N(CCO)Cc1ccccc1	68	0	0	0	0	30	0	0	0
Cc1noc(NS(=O)(=O)c2ccc(NC(=O)c3cccc(S(=O)(=O)Nc4ccccc4F)c3)cc2)c1C	100	0	0	0	0	0	0	0	0
COc1ccc(-c2cc(C(=O)N(C)Cc3cccc(OC)c3OC)c3ccccc3n2)cc1OC	62	0	0	0	0	28	0	0	0
COC(=O)c1cccc2c([N+](=O)[O-])c(NC(C)=O)cc(C(=O)OC)c12	0	-	-	0	-	-	-	-	-
CCc1cc2c(nc1CC)CCCN2S(=O)(=O)c1ccc(F)cc1	0	-	-	0	-	-	-	-	-
Brc1ccc(-c2nc(N/N=C/c3cccnc3)c3ccccc3n2)cc1	78	0	0	0	0	31	49	0	0
Cc1ccc(CN2CCC(c3nc4ccc(Cl)cc4[nH]3)CC2)cc1	0	0	0	0	0	-	-	-	-
COC(=O)c1ccc(CO/N=C/c2ccc(OC)cc2OC)cc1	0	0	0	0	0	-	-	-	-
C=CCN=C1NC(c2cccc(C(F)(F)F)c2)C(C(=O)OC)=C(C)N1Cc1ccccc1C(F)(F)F (stereo not drawn)	0	-	-	0	-	-	-	-	-
COCCNC(=O)c1cccc2c(-c3cccc(C(N)=O)c3)coc12	0	-	-	0	-	-	-	-	-
COc1ccc(-c2cc(NC(C)=O)c3ncc(-c4ccccc4)n3c2)c(OC)c1	68	-	-	0	-	26	0	0	0
O=C(C[C@@H]1C/C=C/CC[C@@H](Cc2ccc(F)cc2)C(=O)O[C@@H](c2ccccc2)CNC1=O)NCCO	66	0	0	0	0	26	49	0	0
Cc1ccc(-c2nc3cccnc3s2)cc1NS(=O)(=O)c1ccc2c(c1)OCCO2	59	0	0	0	0	30	0	0	0
N#CC1=C(N)Oc2cc(O)c(Cl)cc2C1c1cccnc1 (stereo not drawn)	0	-	-	0	-	-	-	-	-
O=C1CCCCC1C(Nc1ccc(Cl)cc1)c1ccccc1 (stereo not drawn)	67.8	0	0	0	0	0	0	0	0
CCN(CC)C(=S)Nc1ccc2nc3n(c(=O)c2c1)CCCCC3	0	0	0	0	0	-	-	-	-
CN(CC(=O)Nc1ccc(Cl)c(C(F)(F)F)c1)C(=O)c1cc(-c2ccncc2)nc2ccccc12	50	0	0	0	0	33	53	0	0
O=C(NCCN1C(=O)S/C(=C\c2ccc(F)cc2)C1=O)c1cccc(S(=O)(=O)N2CCOCC2)c1	69.9	0	0	0	0	42.8	60.0	15.3	0
CCOC(=O)c1c(C)[nH]c(C(=O)/C(C#N)=C/c2ccc(OC(F)F)c(OC)c2)c1C	0	0	0	0	0	-	-	-	-
COC(=O)C1=C(C)N(Cc2ccc(Br)cc2)C(=S)NC1c1ccccc1 (stereo not drawn)	0	-	-	0	-	-	-	-	-

Screening results deposited in PubChem BioAssay by The Scripps Research Institute Molecular Screening Center.
